Measured values from ChEMBL document CHEMBL2311485, “Chemical and microbial semi-synthesis of tetrahydroprotoberberines as inhibitors on tissue factor procoagulant activity” (Bioorg Med Chem, 2013).

Target: Tissue factor (Homo sapiens, UniProt P13726)
Test: Inhibition of tissue factor procoagulant activity in LPS-stimulated human THP1 cells preincubated for 1 hr before LPS addition measured after 5 hrs
Type: cell-based, THP-1
How it was run: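 THP-1 cells grown in RPMI-1640 with 10% heat-inactivated FCS, 37 °C, 5% CO2. Cells at 1 × 10⁶/mL pretreated 1 h with compound or 0.1% DMSO vehicle, then given 500 ng/mL LPS for 5 h. Cells were pelleted, resuspended, frozen/thawed three times, and the lysate incubated with prothrombin complex plus CaCl₂ (pH 7.3) 15 min at 37 °C. Factor Xa chromogenic substrate (0.5 mM) with EDTA was added and A405 read.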

Chain of Tissue factor (P13726 whole entry): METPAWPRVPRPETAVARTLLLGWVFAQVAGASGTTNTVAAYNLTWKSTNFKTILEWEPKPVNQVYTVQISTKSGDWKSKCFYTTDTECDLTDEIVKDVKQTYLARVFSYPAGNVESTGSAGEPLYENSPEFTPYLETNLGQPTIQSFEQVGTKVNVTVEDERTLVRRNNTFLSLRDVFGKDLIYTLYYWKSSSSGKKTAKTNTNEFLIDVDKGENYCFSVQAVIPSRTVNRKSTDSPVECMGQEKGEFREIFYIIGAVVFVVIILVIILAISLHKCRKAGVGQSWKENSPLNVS

IC50: 105 nM
SMILES: COc1cc2c(cc1O)[C@@H]1Cc3ccc(O)c(OC)c3CN1CC2 [STEPHOLIDINE]
